A selection: hits, their analogues and other compounds. The true share with any hit is near 2%.
T cruzi inh = T. cruzi replication inhibition. 300,000 tested, 1.4% active. inhibition, % (no concentration beside the values). AID 1885. T. cruzi beta-gal in NIH3T3, luminescence, 90 h;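 active = mean inhibition across valid replicates above about 55%, limit read from the data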;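 note: signal also drops with host cell toxicity which is not excluded here; 0% = plate median of DMSO wells and 100% = zero luminescence signal; higher percent means less beta-gal luminescence so fewer parasites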
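System: Mouse NIH/3T3 fibroblasts infected with β-gal-expressing T. cruzi Tulahuen C4 | Quantity: NIH/3T3 cells, 5,000 per well | Reagent: 5000 reporter trypomastigotes per well | Dosing: Compound pinned at 50 nL/well, DMSO | Schedule: 3 h host attachment, then at least 90 h co-culture | Detection: GalScreen luminescence, 60 min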
ARNT-TACC3 inh = disruptors of human ARNT/TACC3 interaction. AID 623870. 390,000 tested, 0.66% active. AlphaScreen His-ARNT PAS-B/GST-TACC3 binding, luminescence; TACC3 fragment carries E629A point mutation. inhibition, % at 9.99 µM. Q9Y6A5;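 active = mean inhibition of replicates at least 50% and at least half of replicates each reaching 50%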;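 note: 0% = complete ARNT plus TACC3 wells and 100% = ARNT alone without TACC3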
AI-2 QS modul = modulators of Vibrio harveyi AI-2 quorum sensing system | Vibrio harveyi JMH597 AI-2 luminescence/OD600 ratio, 9 h; active compounds read low; strain lacks LuxN and CqsS sensors; 0 = neutral-control median | activity change, % at 7.5 µM | 300,000 tested, 0.4% active; in the data active = activity change below about -75%, passing the limit was not always enough;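 note: luminescence divided by OD600 gain over 9 h not by final OD600 alone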
HIF activator = HIF pathway transcriptional activation; U2OS HRE-luciferase reporter, luminescence; normalized: DMSO 0%, desferrioxamine 100%; activation, % at 7.5 µM (by protocol); 300,000 tested, 0.32% active;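 active = mean activation of at least 10% of the iron chelator positive control signal, with at least half of replicates also reaching 10%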
An asterisk follows results filed as active; · = no result given; + = active, no number.

SMILES	T cruzi inh	ARNT-TACC3 inh	AI-2 QS modul	HIF activator
COc1ccc(CNC(=O)C(=O)NCc2cccnc2)cc1	-9	-1	0	-1
CC1=C(C(=O)Nc2ccc([N+](=O)[O-])cc2)C(c2cccc(C(F)(F)F)c2)NC(=S)N1c1ccccc1 (stereo not given)	57*	1	39	0
Cc1ccc(C(=O)CCC(=O)OCc2nnc(-c3ccccc3)o2)cc1	-18	-6	16	-26
Fc1cccc(/C=N/Nc2nccnc2Cl)c1	-10	4	-5	78*
C[C@H](CO)N1C[C@H](C)[C@H](CN(C)C(=O)Nc2ccc(C(F)(F)F)cc2)Oc2ccc(NC(=O)Nc3ccc(C(F)(F)F)cc3)cc2CC1=O	·	-7	·	·
Cc1ccc(-n2nnnc2-c2ccccc2)cc1	-5	-5	11	0
Cc1noc(C)c1NC(=O)N(C)C[C@@H]1Oc2ccc(NS(=O)(=O)c3ccccc3)cc2C(=O)N([C@@H](C)CO)C[C@@H]1C	·	-1	·	·
Cc1nc(Cl)cc(N/N=C/c2ccc(O)cc2O)n1	2	27*	·	2
c1ccc(CN2CCN(Cc3c[nH]c4ccccc34)CC2)cc1	60*	-9	16	-1
Cc1ccc(-n2cc(CN3CCN(Cc4nccn4C)CC3)c(-c3cccc(C)c3)n2)cc1	41	-23	8	0
C[C@@H]1CN([C@@H](C)CO)C(=O)Cc2cc(NC(=O)Cn3cnnn3)ccc2O[C@H]1CN(C)C(=O)Nc1ccc(C(F)(F)F)cc1	·	5	·	·
C[C@@H]1CN([C@@H](C)CO)C(=O)c2cc(C#CC3CC3)cnc2O[C@H]1CN(C)C(=O)CC1CC1	·	-3	·	·
C[C@@H]1CN([C@@H](C)CO)C(=O)Cc2cc(NS(C)(=O)=O)ccc2O[C@H]1CN(C)C(=O)Nc1ccc(F)cc1	·	0	·	·
CC(C)c1nnc(NC(=O)c2cnccn2)s1	-1	50*	20	0
Cc1ccc2nc(Cl)c3cc(C(=O)N(CCN(C)C)Cc4ccco4)sc3c2c1	56*	11	20	0
COc1ccc(-c2cnc(N)n2C)cc1	-5	69*	33	2
Cc1ccc(N/N=C/C=C/c2ccco2)cc1	73*	-1	-5	4
COc1ccccc1CNC(=O)C[C@H]1CC[C@@H]2[C@@H](COc3ccc(NC(=O)Nc4ccc(F)c(F)c4)cc3C(=O)N2C)O1	·	3	·	·
CCS(=O)(=O)NCC[C@@H]1CC[C@@H](NC(=O)C2CCCC2)[C@@H](CO)O1	·	-5	·	·
OCCN1CCN(C(=S)c2ccc(Cl)c(Cl)c2)CC1	-4	66*	13	0
O=C(c1cc([N+](=O)[O-])cc([N+](=O)[O-])c1)N1CCN(Cc2ccc3c(c2)OCO3)CC1	66*	4	31	0
C[C@H](CO)N1C[C@H](C)[C@H](CN(C)Cc2ccc(C(=O)O)cc2)Oc2ccc(NS(=O)(=O)c3ccc(Cl)cc3)cc2C1=O	·	-7	·	·
CCN(Cc1ccncc1)C(=O)c1cc(COc2ccc(C)c(C)c2)on1	56*	-3	-5	1
O=C(C[C@@H]1C[C@H]2c3cc(NC(=O)c4ccc5c(c4)OCO5)ccc3O[C@H]2[C@H](CO)O1)NCC(F)(F)F	·	-1	·	·
C[C@H](CO)N1C[C@H](C)[C@H](CN(C)S(=O)(=O)c2ccc(F)cc2)OCCCC[C@H](C)Oc2ccc(NC(=O)c3ccccc3)cc2C1=O	·	-7	·	·
SMILES	T cruzi inh	ARNT-TACC3 inh	AI-2 QS modul	HIF activator
C[C@@H]1CN([C@H](C)CO)C(=O)c2cccc(NC(=O)C3CCCCC3)c2O[C@@H]1CN(C)S(=O)(=O)c1ccc(F)cc1	·	-5	·	·
Cc1ccccc1SCC(=O)Nc1cc(C(F)(F)F)ccc1N1CCOCC1	65*	-9	39	0
COc1cc(OC)cc(C(=O)NC(=S)NNC(=O)c2cnccn2)c1	36	66*	-30	0
CCNc1nc(N)nc(Oc2ccc(OCCOc3ccc(Cl)cc3Cl)nn2)n1	66*	-1	14	0
CN(C)c1ccc(O)c2c1CC1CC3[C@@H](N(C)C)C(=O)C(C(N)=O)=C(O)[C@]3(O)C(=O)C1=C2O (stereo not given in full)	-15	35	-87*	0
O=C1CSC(=S)N1/N=C/c1ccc2c(c1)OCCO2	-5	-1	11	1
O=[N+]([O-])c1nn(-c2ccc3c(c2)OCCO3)n(O)c1=NCc1ccc(F)cc1Cl	25	12	9	3
C[C@@H]1CN([C@H](C)CO)C(=O)Cc2cc(NC(=O)CCC(F)(F)F)ccc2O[C@@H]1CN(C)Cc1ccc(C(F)(F)F)cc1	·	0	·	·
N#Cc1c(N2CCOCC2)nc(N2CCCCC2)c2c1CCN(C1CCCCC1)C2	71*	·	23	0
C[C@H](CO)N1C[C@H](C)[C@@H](CN(C)C)Oc2ccc(NC(=O)Cc3cn(C)c4ccccc34)cc2CC1=O	·	-5	·	·
OCCN(Cc1ccccc1)Cc1ncccc1O	·	24*	·	·
COc1ccc(OC)c(NC(=O)C2CCCNC2=O)c1 (stereo not given)	-7	-6	21	0
CC(=O)Nc1ccc(-c2csc(NC(=O)c3ccc(C)o3)n2)cc1	4	2	17	1
c1cncc(-c2nc(N3CCCCCC3)c3ccccc3n2)c1	35	5	10	0
CC1=C(C(=O)N2CCc3ccccc32)C2(CCC(C)CC2)OC1=O (stereo not given)	60*	3	14	-1
C[C@H](CO)N1C[C@H](C)[C@H](CN(C)C(=O)Cc2ccccc2)OCCCC[C@H](C)Oc2ccc(NC(=O)CCC(F)(F)F)cc2C1=O	·	0	·	·
O=C(CNCCc1ccccc1)Nc1ccc(C(=O)N2CCCCC2)cc1	36	2	7	0
O=C(Nc1ccc(-c2nc3ccccc3o2)cc1)c1ccc(N2CCOCC2)c([N+](=O)[O-])c1	57*	7	30	0
COc1ccc(N(CC(=O)NCCC2=CCCCC2)S(=O)(=O)c2ccccc2)cc1OC	60*	2	18	-1
CCC(CN(C)C)Oc1cc(NCc2ccccc2)c2ncn(C(C)C)c2c1 (stereo not given)	·	51*	·	·
COc1cc(/C=N/Nc2nncn2N)ccc1OCc1c(C)no[n+]1[O-]	-5	6	5	0
CC(C)(C)c1ccc(OCC(=O)Nc2ccncc2)c(Br)c1	-8	2	19	4
Cc1noc(C)c1NC(=O)Nc1ccc2c(c1)CC(=O)N([C@@H](C)CO)C[C@@H](C)[C@@H](CN(C)CC1CCCCC1)O2	·	-14	·	·
Cc1nn(-c2ccccc2)c(N)c1Sc1ccc([N+](=O)[O-])cc1	-13	7	8	0
O=C(CNC(=O)c1cccs1)c1ccc(Br)cc1	-10	-4	11	3
N=c1c2c(-c3ccccc3)c(-c3ccccc3)n(Cc3ccco3)c2ncn1CCCN1CCOCC1	92*	8	9	-3
Cc1cc(N/N=C/c2ccccc2O)nc(-c2ccccc2O)n1	35	-6	23	2
C/C(CCC12CC3CC(CC(C3)C1)C2)=N\NC(N)=S	35	14	29	0
CCCCOc1ccc(-c2nc(=S)[nH][nH]2)cc1	-11	-2	-89*	2
